Laboratory results as given in ChEMBL document CHEMBL1649119, “Daptomycin pharmacokinetics in adult oncology patients with neutropenic fever” (Antimicrob Agents Chemother, 2009).

What was measured:
[1] = Apparent volume of distribution during terminal phase in healthy human at 6 mg/kg, iv administered as 30 mins infusion every 24 hrs measured on day 1; assay type: ADME, organism-based; design: dose 6 mg/kg, route intravenous; settings: in vivo
[2] = Plasma concentration in moderately obese adult human at 4 mg/kg, iv administered as single dose 30 mins infusion measured after 24 hrs; assay type: ADME, organism-based; design: dose 4 mg/kg, route intravenous
[3] = Cmax in healthy human subjects at 10 mg/kg, iv administered as 30 mins infusion every 24 hrs measured on day 1; assay type: ADME, organism-based; design: dose 10 mg/kg, route intravenous; settings: in vivo
[4] = Half life in healthy human at 6 mg/kg, iv administered as 30 mins infusion every 24 hrs measured on day 1; assay type: ADME, organism-based; design: dose 6 mg/kg, route intravenous; settings: in vivo
[5] = Plasma concentration in young healthy human at 4 mg/kg, iv administered as single dose 30 mins infusion measured after 24 hrs; assay type: ADME, organism-based; design: dose 4 mg/kg, route intravenous
[6] = Renal clearance in adult human with hepatic impairment at 6 mg/kg, iv administered as single dose 30 mins infusion; assay type: ADME, organism-based, Kidney; design: dose 6 mg/kg, route intravenous; settings: in vivo, read-out: CL_renal (converted)
[7] = Clearance in healthy human subjects at 6 mg/kg, iv administered as 30 mins infusion every 24 hrs measured on day 4; assay type: ADME, organism-based; design: dose 6 mg/kg, route intravenous; settings: in vivo
Homo sapiens [8] = experiment: Volume of distribution in central compartment in healthy human at 4 mg/kg, iv administered as single dose 30 mins infusion; assay type: ADME, organism-based; design: dose 4 mg/kg, route intravenous; settings: in vivo, 0.5 h
[9] = Apparent volume of distribution during terminal phase in healthy human subjects at 10 mg/kg, iv administered as 30 mins infusion every 24 hrs measured on day 1; assay type: ADME, organism-based; design: dose 10 mg/kg, route intravenous; settings: in vivo
[10] = Clearance in healthy human subjects at 10 mg/kg, iv administered as 30 mins infusion every 24 hrs measured on day 14; assay type: ADME, organism-based; design: dose 10 mg/kg, route intravenous; settings: in vivo
[11] = Apparent volume of distribution during terminal phase in healthy human at 4 mg/kg, iv administered as 30 mins infusion every 24 hrs measured on day 1; assay type: ADME, organism-based; design: dose 4 mg/kg, route intravenous; settings: in vivo
Homo sapiens [12] = experiment: Unbound clearance in healthy human at 6 mg/kg, iv administered as 30 mins infusion every 24 hrs measured on day 1; assay type: ADME, organism-based; design: dose 6 mg/kg, route intravenous; settings: in vivo
[13] = Volume of distribution at steady state in young healthy human at 4 mg/kg, iv administered as single dose 30 mins infusion; assay type: ADME, organism-based; design: dose 4 mg/kg, route intravenous; settings: in vivo, read-out: Vdss
Homo sapiens [14] = experiment: Cmax in healthy human subjects at 6 mg/kg, iv administered as 30 mins infusion every 24 hrs measured on day 4; assay type: ADME, organism-based; design: dose 6 mg/kg, route intravenous; settings: in vivo
Homo sapiens [15] = experiment: Unbound clearance in healthy human at 8 mg/kg, iv administered as 30 mins infusion every 24 hrs measured on day 1; assay type: ADME, organism-based; design: dose 8 mg/kg, route intravenous; settings: in vivo
[16] = Clearance in healthy human at 8 mg/kg, iv administered as 30 mins infusion every 24 hrs measured on day 14; assay type: ADME, organism-based; design: dose 8 mg/kg, route intravenous; settings: in vivo
Homo sapiens [17] = experiment: Half life in cancer patient with neutropenic fever at 6 mg/kg, iv administered as 30 mins infusion every 24 hrs; assay type: ADME, organism-based; design: dose 6 mg/kg, route intravenous; settings: in vivo
How it was run: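 Patients with neutropenic fever; 6 mg/kg by total body weight, 30-min IV infusion q24h. Plasma drawn predose, end of infusion, and 0.5, 1, 2, 4, 8, 12, 24 h after infusion start; total drug by validated HPLC (linear 1–100 μg/ml). Noncompartmental analysis; λz from terminal-phase regression, t1/2 = 0.693/λz.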

[18] = Half life in healthy human at 4 mg/kg, iv administered as single dose 30 mins infusion; assay type: ADME, organism-based; design: dose 4 mg/kg, route intravenous; settings: in vivo
[19] = Apparent volume of distribution during terminal phase in healthy human subjects at 6 mg/kg, iv administered as 30 mins infusion every 24 hrs measured on day 4; assay type: ADME, organism-based; design: dose 6 mg/kg, route intravenous; settings: in vivo
[20] = Clearance in healthy human subjects at 12 mg/kg, iv administered as 30 mins infusion every 24 hrs measured on day 1; assay type: ADME, organism-based; design: dose 12 mg/kg, route intravenous; settings: in vivo
[21] = Clearance in healthy human subjects at 8 mg/kg, iv administered as 30 mins infusion every 24 hrs measured on day 1; assay type: ADME, organism-based; design: dose 8 mg/kg, route intravenous; settings: in vivo
[22] = Half life in healthy human at 8 mg/kg, iv administered as 30 mins infusion every 24 hrs measured on day 7; assay type: ADME, organism-based; design: dose 8 mg/kg, route intravenous; settings: in vivo
[23] = Half life in adult human subjects at 6 mg/kg, iv administered as single dose 30 mins infusion; assay type: ADME, organism-based; design: dose 6 mg/kg, route intravenous; settings: in vivo
[24] = Volume of distribution at steady state in nonobese human at 4 mg/kg, iv administered as single dose 30 mins infusion; assay type: ADME, organism-based; design: dose 4 mg/kg, route intravenous; settings: in vivo, read-out: Vdss
[25] = Apparent volume of distribution during terminal phase in healthy human subjects at 12 mg/kg, iv administered as 30 mins infusion every 24 hrs measured on day 4; assay type: ADME, organism-based; design: dose 12 mg/kg, route intravenous; settings: in vivo
Homo sapiens [26] = experiment: Unbound clearance in healthy human at 4 mg/kg, iv administered as 30 mins infusion every 24 hrs measured on day 7; assay type: ADME, organism-based; design: dose 4 mg/kg, route intravenous; settings: in vivo
[27] = Half life in healthy human subjects at 6 mg/kg, iv administered as 30 mins infusion every 24 hrs measured on day 4; assay type: ADME, organism-based; design: dose 6 mg/kg, route intravenous; settings: in vivo
[28] = Half life in nonobese adult human at 4 mg/kg, iv administered as single dose 30 mins infusion; assay type: ADME, organism-based; design: dose 4 mg/kg, route intravenous; settings: in vivo
[29] = Clearance in healthy human subjects at 12 mg/kg, iv administered as 30 mins infusion every 24 hrs measured on day 4; assay type: ADME, organism-based; design: dose 12 mg/kg, route intravenous; settings: in vivo
[30] = AUC (0 to infinity) in young healthy human at 4 mg/kg, iv administered as single dose 30 mins infusion; assay type: ADME, organism-based; design: dose 4 mg/kg, route intravenous, time infinity; settings: plasma
[31] = Half life in healthy human at 8 mg/kg, iv administered as 30 mins infusion every 24 hrs measured on day 14; assay type: ADME, organism-based; design: dose 8 mg/kg, route intravenous; settings: in vivo
[32] = Half life in healthy human subjects at 10 mg/kg, iv administered as 30 mins infusion every 24 hrs measured on day 1; assay type: ADME, organism-based; design: dose 10 mg/kg, route intravenous; settings: in vivo
[33] = Clearance in healthy human subjects at 12 mg/kg, iv administered as 30 mins infusion every 24 hrs measured on day 14; assay type: ADME, organism-based; design: dose 12 mg/kg, route intravenous; settings: in vivo
[34] = Unbound fraction in healthy human plasma at 6 mg/kg, iv administered as 30 mins infusion every 24 hrs measured on day 1; assay type: ADME, organism-based; design: dose 6 mg/kg, route intravenous
Staphylococcus = experiment: Antimicrobial activity against Staphylococcus; assay type: functional
[35] = Half life in healthy human at 8 mg/kg, iv administered as 30 mins infusion every 24 hrs measured on day 1; assay type: ADME, organism-based; design: dose 8 mg/kg, route intravenous; settings: in vivo
[36] = Mean residence time in cancer patient with neutropenic fever at 6 mg/kg, iv administered as 30 mins infusion every 24 hrs; assay type: ADME, organism-based; design: dose 6 mg/kg, route intravenous; settings: human, in vivo
How it was run: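 Patients with neutropenic fever; 6 mg/kg by total body weight, 30-min IV infusion every 24 h; serial plasma sampling predose to 24 h after infusion start. Total plasma drug by validated HPLC; mean residence time from noncompartmental analysis of concentration-time data.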

[37] = Half life in young healthy human at 4 mg/kg, iv administered as single dose 30 mins infusion; assay type: ADME, organism-based; design: dose 4 mg/kg, route intravenous; settings: in vivo
[38] = Apparent volume of distribution during terminal phase in healthy human at 8 mg/kg, iv administered as 30 mins infusion every 24 hrs measured on day 1; assay type: ADME, organism-based; design: dose 8 mg/kg, route intravenous; settings: in vivo
[39] = Drug excretion in adult human subjects urine assessed as unchanged drug at 6 mg/kg, iv administered as single dose 30 mins infusion; assay type: ADME, organism-based; design: dose 6 mg/kg, route intravenous; settings: read-out: Drug uptake
[40] = Volume of distribution at steady state in nonobese human subjects at 4 mg/kg, iv administered as single dose 30 mins infusion; assay type: ADME, organism-based; design: dose 4 mg/kg, route intravenous; settings: in vivo, read-out: Vdss
[41] = Mean residence time in adult human subjects at 6 mg/kg, iv administered as single dose 30 mins infusion; assay type: ADME, organism-based; design: dose 6 mg/kg, route intravenous; settings: in vivo
[42] = Clearance in old healthy human at 4 mg/kg, iv administered as single dose 30 mins infusion; assay type: ADME, organism-based; design: dose 4 mg/kg, route intravenous; settings: in vivo
[43] = Cmax in healthy human subjects at 12 mg/kg, iv administered as 30 mins infusion every 24 hrs measured on day 1; assay type: ADME, organism-based; design: dose 12 mg/kg, route intravenous; settings: in vivo

Compound: CCCCCCCCCC(=O)N[C@@H](Cc1c[nH]c2ccccc12)C(=O)N[C@H](CC(N)=O)C(=O)N[C@@H](CC(=O)O)C(=O)N[C@@H]1C(=O)NCC(=O)N[C@@H](CCCN)C(=O)N[C@@H](CC(=O)O)C(=O)N[C@H](C)C(=O)N[C@@H](CC(=O)O)C(=O)NCC(=O)N[C@H](CO)C(=O)N[C@@H]([C@H](C)CC(=O)O)C(=O)N[C@@H](CC(=O)c2ccccc2N)C(=O)O[C@@H]1C
- Vd [1]: 0.096 L/kg
- concentration at 24 h [2]: 3.44 µg/mL
- Cmax [3]: 130 µg/mL
- half-life [4]: 7.8 h
- concentration at 24 h [5]: < 3.3 µg/mL
- CL renal at 0.5 h [6]: 0.0608 mL/min/kg
- clearance [7]: 0.152 mL/min/kg
- Vd (Homo sapiens [8]): 3420 mL
- Vd [9]: 0.117 L/kg
- clearance [10]: 0.125 mL/min/kg
- Vd [11]: 0.101 L/kg
- CL (Homo sapiens [12]): 0.992 mL/min/kg
- Vd [13]: 0.14 L/kg
- Cmax (Homo sapiens [14]): 93.9 µg/mL
- CL (Homo sapiens [15]): 0.833 mL/min/kg
- clearance [16]: 0.123 mL/min/kg
- t1/2 (Homo sapiens [17]): 8.75 h
- half-life [18]: 7.74 h
- Vd [19]: 0.101 L/kg
- clearance [20]: 0.167 mL/min/kg
- clearance [21]: 0.168 mL/min/kg
- half-life [22]: 9 h
- half-life [23]: 9.44 h
- Vd [24]: 0.11 L/kg
- Vd [25]: 0.0976 L/kg
- CL (Homo sapiens [26]): 1.05 mL/min/kg
- half-life [27]: 7.9 h
- half-life [28]: 6.83 h
- clearance [29]: 0.15 mL/min/kg
- AUC(0-inf) [30]: 301 µg·h/mL
- half-life [31]: 8.9 h
- half-life [32]: 8.4 h
- clearance [33]: 0.15 mL/min/kg
- fraction unbound at 1 day [34]: 0.07
- MIC90 (Staphylococcus): < 1 µg/mL
- half-life [35]: 9.6 h
- MRT [36]: 11.9 h
- half-life [37]: 6.79 h
- Vd [38]: 0.099 L/kg
- dose excreted at 0.5 h [39]: 39.8%
- Vd [40]: 0.13 L/kg
- MRT [41]: 12.4 h
- clearance [42]: 0.164 mL/min/kg
- Cmax [43]: 165 µg/mL
